p47phox inh: inhibitors of human p47phox binding; p47phox/p22phox peptide binding, fluorescence polarization, 2 h; inhibition, % at 24.7 µM; 220,000 compounds, 0.53% hits;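 active = inhibition above about 30%, limit read from the data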
KCC2 mod: modulates chloride dependent transport by human KCC2. B-score of Tl+ flux slope (higher = more flux/activation; lower = inhibition) at 10 µM. 190,000 compounds, 2.2% hits. KCC2 cells, thallium flux FluoZin-2 fluorescence. Q9H2X9. AID 1456;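 active = thallium flux slope and its plate-corrected score both differing from the plate sample mean at a set confidence after two filtering rounds, in either direction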;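 note: slope of fluorescence scaled to starting intensity during 10 to 20 s after thallium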
RBBP9 inhibitor: human RBBP9 hydrolase inhibition; recombinant RBBP9, FP-Rh probe fluorescence polarization; inhibition, % at 7.94 µM; 220,000 compounds, 0.2% hits; AID 1515;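 active = inhibition above the campaign mean of all tested compounds plus 3 SD, cut at about 14% in these data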
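Material: RBBP9 protein. Amount: RBBP9 at 2.5 µM in dispensed solution, before mixing. Schedule: 30 min then 45 min, 25 °C. Medium: Tris buffer pH 8.0, NaCl, Pluronic. Measured by: fluorescence polarization. Measure: percent inhibition from mP, scaled between DMSO and no-protein wells. Replication: one well per compound.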
WT yeast gro inh: growth inhibition of WT yeast, mitochondrial fusion screen | mitochondrial fusion phenotypic screen, WT strain | inhibition, % at 10 µM | 190,000 compounds, 2.1% hits | AID 1362; in the data active = inhibition above about 58%; tested in S. cerevisiae
ROMK mod: modulators of human ROMK potassium channel | 130,000 compounds, 2% hits | B-score at 10 µM | P48048 | Tet-inducible ROMK, thallium flux fluorescence; actives lie on both sides;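 active = signal ratio slope over the read window, or its plate-corrected B-score, at least 3 SD from the plate mean, either direction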;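 note: B-score of the F/F0 ratio slope over 7 to 12 s after thallium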
Target sequence (P48048 whole entry, looked up): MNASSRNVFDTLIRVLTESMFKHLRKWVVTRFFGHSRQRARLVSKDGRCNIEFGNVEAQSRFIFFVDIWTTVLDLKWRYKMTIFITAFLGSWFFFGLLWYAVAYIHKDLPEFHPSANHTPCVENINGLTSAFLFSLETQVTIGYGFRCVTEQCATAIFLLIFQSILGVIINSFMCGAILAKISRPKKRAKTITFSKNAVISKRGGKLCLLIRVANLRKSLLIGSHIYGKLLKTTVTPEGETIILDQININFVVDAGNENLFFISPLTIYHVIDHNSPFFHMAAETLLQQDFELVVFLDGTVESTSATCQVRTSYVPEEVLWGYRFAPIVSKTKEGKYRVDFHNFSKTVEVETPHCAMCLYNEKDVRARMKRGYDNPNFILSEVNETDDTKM
14-3-3 Bad PPI: disrupts binding of bovine 14-3-3 zeta to phospho-Bad peptide. P63103. TR-FRET 14-3-3zeta/Dy647-pBad peptide displacement, 1 h. inhibition, % at 21.7 µM. 220,000 compounds, 0.71% hits. AID 781;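 active = inhibition above about 70%, limit read from the data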
Target sequence (P63103 whole entry, looked up): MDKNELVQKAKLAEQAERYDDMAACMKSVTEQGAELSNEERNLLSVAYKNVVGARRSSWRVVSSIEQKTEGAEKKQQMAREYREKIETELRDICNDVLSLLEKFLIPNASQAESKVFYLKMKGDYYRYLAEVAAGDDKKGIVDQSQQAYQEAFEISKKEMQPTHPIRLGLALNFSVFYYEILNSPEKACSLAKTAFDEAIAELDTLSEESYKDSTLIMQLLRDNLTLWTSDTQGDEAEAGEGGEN
ROMK hit retest: confirmation of human ROMK potassium channel modulators; ROMK thallium flux, fluorescence ratio; active compounds read low; shares compounds with ROMK mod; 3,000 compounds, 54% hits; normalized thallium flux (F/F0 slope) at 10 µM;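 active = Flux at 10 µM at least 3 SD below or above vehicle control mean in one or both replicates; inconclusive = no clear call, values can overlap the other calls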
Of the large screens only hits and unclear results are named; the others gave an inactive call (follow-up assays come after a bar, where shown). An excerpt weighted towards active compounds, which were near 5.8% of everything screened.

CCOc1cc(/C=N/NC(=O)c2ccncc2)ccc1OS(C)(=O)=O	none
COc1cc(/C=C(\C#N)C(=O)N2CCOCC2)cc(Br)c1O	none (no result: ROMK mod)
Cc1ccc(OCc2nnc(SCC(=O)c3ccccc3)n2-c2ccccc2)cc1	none
COc1ccc(N2Cc3cccc(C(=O)NC(C)CCc4ccco4)c3C2=O)cc1 (stereo not drawn)	none (no result: ROMK mod)
CCc1ccc2[nH]c(=O)c(CN(CCN(C)C)C(=S)NCc3ccco3)cc2c1	none
O=C(C=C=Nc1ccccc1)C(=O)N=C=Cc1ccccc1	none (no result: WT yeast gro inh, ROMK mod)
Cn1ccc(-c2ccccc2)n1	none
O=P(c1ccccc1)(c1ccccc1)c1nc(-c2ccccc2)oc1NCc1ccccc1	ROMK mod -1.9 | ROMK hit retest inactive
N#CC1=C(N)SC(N)=C(C#N)C1c1ccc(C(F)(F)F)cc1	ROMK mod -3.55 | ROMK hit retest 0.0454
COc1ccccc1NS(=O)(=O)c1cccc(C(=O)NCc2ccco2)c1	none
Cc1ccc(/C=C/C(=O)c2cc(Br)ccc2OC(=O)c2ccco2)cc1	none (no result: ROMK mod)
Cc1nc(C(C)NC(=O)CCc2nnc(-c3ccsc3)o2)cs1 (stereo not drawn)	none (no result: ROMK mod)
Cc1c(C(=O)O)cccc1-c1ccc(C=O)o1	none
Nc1nnc(-c2cc3c(ccc4ccccc43)oc2=O)s1	none (no result: ROMK mod)
COc1cc(NC(=O)CSc2nc3c(C)ccc(C)c3cc2C)c(C(=O)O)cc1OC	none
COc1cc(C2=NOC(C(=O)NCc3ccco3)C2)cc(OC)c1OC (stereo not drawn)	none (no result: KCC2 mod)
N#Cc1cc[n+](CC(=O)c2ccc(NC(=O)c3ccccc3)cc2)cc1	none (no result: WT yeast gro inh, ROMK mod)
CCn1c(/C=C/Nc2ccccc2)[n+](CC)c2cc(Cl)c(Cl)cc21	ROMK mod -3.9 | ROMK hit retest 0.044
c1ccc(-c2nc(N3CCNCC3)nc3ccccc23)cc1	none
Cc1cccn2c(CN3CCNC(=O)CC3)c(C(=O)N(C)CCc3ccccc3)nc12	none
C=CCn1c(CSCc2ccc(Cl)cc2Cl)nnc1SCC(=O)Nc1ccc(C(=O)O)cc1	none (no result: WT yeast gro inh, ROMK mod)
O=C(c1ccccc1)c1c2c(cc3sc4ccccc4[n+]13)-c1cccc3cccc-2c13	none (no result: ROMK mod) | ROMK hit retest 0.045
Cc1cccc(N2C(=O)/C(=C\c3ccc(C(=O)O)cc3)c3ccccc3C2=O)c1	ROMK mod -6.4 | ROMK hit retest 0.046
CCN=c1scc(-c2ccc3c(c2)NC(=O)CO3)n1N=C1CCCC1	none (no result: ROMK mod) | ROMK hit retest inactive
COc1ccccc1C(=O)COC(=O)CNS(=O)(=O)c1ccc(C)cc1	none
Clc1nc(Cl)nc(-c2cn(-c3ccccc3)c3ccccc23)n1	none (no result: WT yeast gro inh, ROMK mod)
Cc1cc(C)nc(S/C=C/C(=O)c2ccccc2F)n1	none (no result: WT yeast gro inh, ROMK mod)
Cc1ccc(CN2C3CCCC2CC(NC(=O)c2ccc(C)cc2)C3)cc1 (stereo not drawn)	ROMK mod -2.7 | ROMK hit retest 0.056
O=C(CCl)NCCN1C(=O)S/C(=C\c2cccnc2)C1=O	none
CC(C)C(NS(=O)(=O)c1cccc2nsnc12)C(=O)NCCC1=CCCCC1 (stereo not drawn)	none (no result: ROMK mod)
CC12COC3(P(=O)(c4ccccc4)c4ccccc4)CC1CCC23CP(=O)(c1ccccc1)c1ccccc1 (stereo not drawn)	ROMK mod -2.9 | ROMK hit retest 0.051
COc1nccnc1NS(=O)(=O)c1ccc(N=Cc2c(C)[nH]n(-c3ccc(Cl)cc3)c2=O)cc1	none (no result: ROMK mod)
CC1=CC(C)(C)N=C(Nc2nc(C)c3cc(C)cc(C)c3n2)N1	ROMK mod -3.9 | ROMK hit retest 0.049
Cc1cc(C)n(-c2nc3nonc3nc2Nc2cccc(C)c2C)n1	ROMK mod -3.9 | ROMK hit retest 0.053
CCc1ccccc1NS(=O)(=O)c1ccc(SC)cc1	ROMK mod -1.6 | ROMK hit retest 0.065
O=C(O)CCC(=O)Nc1ccc(N2CCCCCC2)cc1	ROMK mod 5.09 | ROMK hit retest inactive
Clc1ccc(CSc2nnc(-c3cccnc3)n2Cc2ccco2)c(Cl)c1	ROMK mod -2.4 (no result: KCC2 mod) | ROMK hit retest inconclusive
O=C(N=C1c2ccccc2CN1c1cccc(Cl)c1)c1cccnc1	none
Cc1ccc(CSCCNC(=O)c2ccc(Cl)c(S(=O)(=O)N3CCOCC3)c2)cc1	ROMK mod -4 | ROMK hit retest inactive
CCc1ccc(/C=C2\Oc3c(ccc(O)c3CN3CCN(C)CC3)C2=O)cc1	ROMK mod -8.1 (no result: WT yeast gro inh) | ROMK hit retest 0.046
S=c1[nH]nc(-c2ccncc2)n1Cc1ccccc1	none (no result: KCC2 mod)
CC(C)(C)NC(=O)CSc1nc2[nH]ncc2c(=O)[nH]1	none
COc1ccccc1C(=O)NCCNC(=O)c1ccco1	none | ROMK hit retest inactive
O=C(N/N=C/c1ccccn1)c1cc(-c2ccncc2)nc2ccccc12	none (no result: KCC2 mod)
CCn1cc(/C=N/N=C2\CCC3C4CCc5cc(O)ccc5C4CC[C@]23C)c(C)n1 (stereo partly drawn)	none
Oc1c(Br)cc(Br)cc1C=NCc1ccc(F)cc1	ROMK mod 3.3 | ROMK hit retest 0.12
NC(=O)C12CCCC(Br)(CCC1)C2	none (no result: WT yeast gro inh)
C/C(=N/O)c1no[n+]([O-])c1/C(C)=N\O	none (no result: WT yeast gro inh, ROMK mod)
CCCCCc1ccc(OCCCC[n+]2ccccc2)c(CCCCC)c1	WT yeast gro inh 86, ROMK mod -4.9 | ROMK hit retest 0.055
CCOC(=O)C1CCCN(c2ncnc3c2oc2ccccc23)C1 (stereo not drawn)	14-3-3 Bad PPI 83 (no result: KCC2 mod, ROMK mod) | ROMK hit retest 0.054
O=C(Nc1ccc(S(=O)(=O)Nc2ccc(F)cc2)cc1)c1ccc(CN2CCOCC2)cc1	ROMK mod -3.4 | ROMK hit retest inconclusive
CC(C)CCSc1nc2c(c(=O)[nH]c(=O)n2C)n1CCCc1ccccc1	none (no result: ROMK mod) | ROMK hit retest inactive
N=C1/C(=C\c2ccc(-c3cccc(C(=O)O)c3)o2)C(=O)N=C2SC=C(c3ccccc3)N12	14-3-3 Bad PPI 94 (no result: WT yeast gro inh, ROMK mod) | ROMK hit retest 0.059
CC(=O)Nc1nnc(-c2ccc3c(c2)CCCC3)o1	none (no result: ROMK mod)
Cc1cccc(C)c1OCc1n[nH]c(=S)n1N	none
O=C(COC(=O)c1ccc(Cl)nc1)c1ccc2c(c1)OCCO2	ROMK mod -2.2 | ROMK hit retest inactive
O=C(Nc1cccc(S(=O)(=O)N2CCCCCC2)c1)c1ccc2c(c1)OCO2	ROMK mod -3.6, 14-3-3 Bad PPI 78 | ROMK hit retest inactive
CCCN(CCC)CC(O)Cn1cc(/C=C/C(=O)c2ccccc2)c2ccccc21 (stereo not drawn)	none
COc1ccc(CN2CCOCCOCCN(Cc3ccc(OC)cc3)CCOCCOCC2)cc1	none (no result: WT yeast gro inh)
COc1cc(-c2nc3cnccn3c2Nc2ccc(C)cc2)ccc1O	ROMK mod -3.4 (no result: KCC2 mod) | ROMK hit retest 0.066
Cc1ccc2c(c1)nnn2C1CCN(CC(=O)Nc2ccccc2N2CCOCC2)CC1	ROMK mod -4.2 (no result: KCC2 mod) | ROMK hit retest 0.055

Screening results: PubChem, several laboratories
